In brackets after ≈: the same amount, converted by molar mass. Several values for one entry are separate records, joined by “and”; a condition that tells them apart may be missing. Equal entries are not always repeated.
Experiments:
[1] = Minimum inhibitory concentration (MIC) against gram negative bacteria Prot. rettgeri M-1771.; type: functional, Providencia rettgeri
How it was run: (§1)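 MICs were determined by standard broth microtitration against 11 Gram-positive and Gram-negative organisms, in µg/mL. Values come from duplicate or triplicate experiments and are accurate to ±50%.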

Pseudomonas aeruginosa [2] = assay: In vivo efficacy (orally) against Pseudomonas aeruginosa in mouse protection test; type: functional
How it was run: (§2)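 Acute lethal systemic infections in female Charles River CD-1 mice. A single dose was given at challenge, orally by gavage or by subcutaneous injection. PD50 (median protective dose, mg/kg) was determined.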

Klebsiella pneumoniae = assay: Minimum inhibitory concentration (MIC) against gram negative bacteria Klebsiella pneumoniae MGH-2.; type: functional; how it was run: as §1
[3] = Number of mice which show positive phototoxic reaction in 5 mice at subcutaneous dose; type: functional, Mus musculus
How it was run: (§3)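 Depilated female CD-1 mice got a single oral (gavage) or subcutaneous dose, then UVA (320–400 nm) exposure for 3 h starting 1 h post-dose. This was repeated for up to 4 consecutive days. Initial doses were 30, 100 and 300 mg/kg. PTD50 was derived by probit. First day of positive reaction and no-effect dose were taken from the raw data.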

Escherichia coli [4] = assay: In vivo efficacy in mouse protection test in Escherichia coli Vogel administered by subcutaneous injection.; type: functional; how it was run: as §2
Streptococcus pneumoniae [5] = assay: Minimum inhibitory concentration (MIC) against gram positive bacteria Streptococcus pneumoniae SV-1.; type: functional; how it was run: as §1
Mus musculus [6] = species on record: Mus musculus; assay: Dose required to induce phototoxic reaction in 50% of mice by probit method at different dosage forms.; type: functional
Mus musculus [7] = assay: Dose required to induce phototoxic reaction in 50% of mice by […] reactions at different dosage forms after sc administration; type: functional
How it was run: (§4)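 Phototoxic skin reaction test in depilated female CD-1 mice. A single oral dose (gavage) or subcutaneous dose was given, followed 1 h later by 3 h of UVA exposure (320–400 nm). The regimen was repeated for up to 4 consecutive days, with initial doses of 30, 100 and 300 mg/kg. PTD50 was derived by the probit method. The first day of positive reaction and the no-effect dose were taken from the raw data.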

Streptococcus pyogenes [8] = assay: In vivo efficacy (orally) against Streptococcus pyogenes C-203 in mouse protection test; type: functional; how it was run: as §2
Mus musculus [9] = assay: Days of the first positive reaction in […] mice after sc administration; type: functional; how it was run: as §4
Streptococcus pyogenes [10] = assay: In vivo efficacy (s.c.) against Streptococcus pyogenes C-203 in mouse protection test; type: functional; how it was run: as §2
Enterococcus faecalis = assay: Minimum inhibitory concentration (MIC) against gram positive bacteria Streptococcus faecalis MGH-2.; type: functional; how it was run: as §1
Mus musculus [11] = species on record: Mus musculus; assay: Dose which has no effect to induce phototoxic reaction in 50% of mice by probit method.; type: functional
Mus musculus [12] = assay: (§5) Maximum tolerance dose was measured for phototoxic skin reaction by sc administration; type: functional; how it was run: as §3
Mus musculus [13] = assay: Maximum tolerance dose was measured for phototoxic skin reaction by po administration; type: functional
Staphylococcus aureus [14] = assay: Minimum inhibitory concentration (MIC) against gram positive bacteria Staphylococcus aureus H-228.; type: functional; how it was run: as §1
Mus musculus [15] = assay: as §5; type: functional; how it was run: as §3; remark: listed apart in the source
Staphylococcus aureus [16] = assay: Minimum inhibitory concentration (MIC) against gram positive bacteria Staphylococcus aureus UC-76.; type: functional; how it was run: as §1
Streptococcus pneumoniae [17] = assay: In vivo efficacy (s.c.) against Streptococcus pneumoniae SV-1 in mouse protection test; type: functional; how it was run: as §2
Mus musculus [18] = assay: Compound's dose which has no effect to induce phototoxic reaction in 50% of mice by […] reactions after sc administration; type: functional; how it was run: as §4
Pseudomonas aeruginosa [19] = assay: Minimum inhibitory concentration (MIC) against gram negative bacteria Pseudomonas aeruginosa UI-18.; type: functional; how it was run: as §1
Escherichia coli [20] = assay: Minimum inhibitory concentration (MIC) against gram negative bacteria Escherichia coli H-560.; type: functional; how it was run: as §1
[21] = Number of mice which show positive phototoxic reaction in 5 mice at peroral dose; type: functional, Mus musculus; how it was run: as §3
Pseudomonas aeruginosa [22] = assay: In vivo efficacy (s.c.) against Pseudomonas aeruginosa in mouse protection test; type: functional; how it was run: as §2
Escherichia coli [23] = assay: Minimum inhibitory concentration (MIC) against gram negative bacteria Escherichia coli Vogel.; type: functional; how it was run: as §1
Streptococcus pneumoniae [24] = assay: In vivo efficacy (orally) against Streptococcus pneumoniae SV-1 in mouse protection test; type: functional; how it was run: as §2
Escherichia coli [25] = assay: In vivo efficacy in mouse protection test in Escherichia coli Vogel dose administered orally by gavage.; type: functional; how it was run: as §2
Streptococcus pyogenes [26] = assay: Minimum inhibitory concentration (MIC) against gram positive bacteria Streptococcus pyogenes C-203.; type: functional; how it was run: as §1
[27] = Staphylococcus aureus, read-out: MIC
[28] = Escherichia coli, read-out: MIC

Question: Which MIC [1] does the source give for `O=C(O)c1cn(C2CC2)c2cc(N3CCNCC3)c(F)cc2c1=O` [CIPROFLOXACIN] here?
Answer: Its MIC is 0.1 µg/mL (≈ 0.302 µM).

Question: What about the MIC ([1]; Providencia rettgeri, read-out: MIC) of the same compound?
Answer: Its MIC is 0.1 µg/mL (≈ 0.302 µM).

Question: And the PD50 (Pseudomonas aeruginosa [2])?
Answer: Its PD50 is 25 mg/kg.

Question: What about the ED50 (Pseudomonas aeruginosa [2]; Pseudomonas aeruginosa, po, read-out: PD50) of the same compound?
Answer: Its ED50 is 25 mg/kg.

Question: And the MIC (Klebsiella pneumoniae)?
Answer: Its MIC is 0.05 µg/mL (≈ 0.151 µM).

Question: And the MIC (Klebsiella pneumoniae; Klebsiella pneumoniae, read-out: MIC)?
Answer: Its MIC is 0.05 µg/mL (≈ 0.151 µM).

Question: And the “No. of pos rxns” value [3]?
Answer: The value was 5.

Question: What about the PD50 (Escherichia coli [4]) of the same compound?
Answer: Its PD50 is 0.25 mg/kg.

Question: What about the ED50 (Escherichia coli [4]; Escherichia coli, sc, read-out: PD50) of the same compound?
Answer: Its ED50 is 0.25 mg/kg.

Question: What about the MIC (Streptococcus pneumoniae [5]) of the same compound?
Answer: The MIC was 0.8 µg/mL (≈ 2.41 µM).

Question: What about the MIC (Streptococcus pneumoniae [5]; Streptococcus pneumoniae, read-out: MIC) of the same compound?
Answer: The MIC was 0.8 µg/mL (≈ 2.41 µM).

Question: What about the PTD50 (Mus musculus [6]) of the same compound?
Answer: The PTD50 was >300 mg kg-1 and 172.

Question: And the PTD50 (Mus musculus [7])?
Answer: Its PTD50 is 172 mg/kg.

Question: What about the PD50 (Streptococcus pyogenes [8]) of the same compound?
Answer: Its PD50 is 180 mg/kg.

Question: And the ED50 (Streptococcus pyogenes [8]; Streptococcus pyogenes, po, read-out: PD50)?
Answer: The ED50 was 180 mg/kg.

Question: What about the “Day of first positve reaction” value (Mus musculus [9]) of the same compound?
Answer: The value was 2.

Question: What about the PD50 (Streptococcus pyogenes [10]) of the same compound?
Answer: Its PD50 is 19 mg/kg.

Question: What about the ED50 (Streptococcus pyogenes [10]; Streptococcus pyogenes, sc, read-out: PD50) of the same compound?
Answer: The ED50 was 19 mg/kg.

Question: What about the MIC (Enterococcus faecalis) of the same compound?
Answer: Its MIC is 1.6 µg/mL (≈ 4.83 µM).

Question: What about the MIC (Enterococcus faecalis; Enterococcus faecalis, read-out: MIC) of the same compound?
Answer: The MIC was 1.6 µg/mL (≈ 4.83 µM).

Question: And the No effect dose (Mus musculus [11])?
Answer: The No effect dose was 300 mg kg-1 and 100.

Question: What about the MTD (Mus musculus [12]) of the same compound?
Answer: Its MTD is 100 mg/kg.

Question: What about the MTD (Mus musculus [13]) of the same compound?
Answer: The MTD was 300 mg/kg.

Question: And the MIC (Staphylococcus aureus [14])?
Answer: The MIC was 1.6 µg/mL (≈ 4.83 µM).

Question: And the MIC (Staphylococcus aureus [14]; [27])?
Answer: Its MIC is 1.6 µg/mL (≈ 4.83 µM).

Question: And the MTD (Mus musculus [15])?
Answer: The MTD was 100 mg/kg.

Question: And the MIC (Staphylococcus aureus [16])?
Answer: The MIC was 0.1 µg/mL (≈ 0.302 µM).

Question: And the MIC (Staphylococcus aureus [16]; [27])?
Answer: Its MIC is 0.1 µg/mL (≈ 0.302 µM).

Question: What about the PD50 (Streptococcus pneumoniae [17]) of the same compound?
Answer: Its PD50 is 29 mg/kg.

Question: What about the ED50 (Streptococcus pneumoniae [17]; Streptococcus pneumoniae, sc, read-out: PD50) of the same compound?
Answer: Its ED50 is 29 mg/kg.

Question: What about the No effect dose (Mus musculus [18]) of the same compound?
Answer: Its No effect dose is 100 mg/kg.

Question: What about the MIC (Pseudomonas aeruginosa [19]) of the same compound?
Answer: Its MIC is 0.2 µg/mL (≈ 0.604 µM).

Question: And the MIC (Pseudomonas aeruginosa [19]; Pseudomonas aeruginosa, read-out: MIC)?
Answer: The MIC was 0.2 µg/mL (≈ 0.604 µM).

Question: What about the MIC (Escherichia coli [20]) of the same compound?
Answer: Its MIC is 0.025 µg/mL (≈ 0.0754 µM).

Question: And the MIC (Escherichia coli [20]; [28])?
Answer: Its MIC is 0.025 µg/mL (≈ 0.0754 µM).

Question: And the “No. of pos rxns” value [21]?
Answer: Its value is 0.

Question: And the PD50 (Pseudomonas aeruginosa [22])?
Answer: Its PD50 is 5 mg/kg.

Question: What about the ED50 (Pseudomonas aeruginosa [22]; Pseudomonas aeruginosa, sc, read-out: PD50) of the same compound?
Answer: The ED50 was 5 mg/kg.

Question: And the MIC (Escherichia coli [23])?
Answer: The MIC was 0.025 µg/mL (≈ 0.0754 µM).

Question: And the MIC (Escherichia coli [23]; [28])?
Answer: Its MIC is 0.025 µg/mL (≈ 0.0754 µM).

Question: And the PD50 (Streptococcus pneumoniae [24])?
Answer: The PD50 was 260 mg/kg.

Question: What about the ED50 (Streptococcus pneumoniae [24]; Streptococcus pneumoniae, po, read-out: PD50) of the same compound?
Answer: Its ED50 is 260 mg/kg.

Question: And the PD50 (Escherichia coli [25])?
Answer: Its PD50 is 1.2 mg/kg.

Question: And the ED50 (Escherichia coli [25]; Escherichia coli, po, read-out: PD50)?
Answer: The ED50 was 1.2 mg/kg.

Question: And the MIC (Streptococcus pyogenes [26])?
Answer: Its MIC is 0.4 µg/mL (≈ 1.21 µM).

Question: And the MIC (Streptococcus pyogenes [26]; Streptococcus pyogenes, read-out: MIC)?
Answer: The MIC was 0.4 µg/mL (≈ 1.21 µM).
